Series [1] relates to Mus musculus. The experiment in a line: Anticonvulsant activity in mouse assessed as protection against 6 Hz psychomotor seizure at 50 mg/kg, ip after 0.5 hrs. The series is classed as functional, organism-based. In short, it runs like this:
(§1)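 Suspension in 0.5% methylcellulose given ip to mice; corneal stimulation with 0.2 ms monopolar rectangular pulses at 6 Hz for 3 s from a constant current device, mice restrained then released to observation cage. Protected if normal exploratory behaviour resumed within 10 s of stimulation. Scored as protected/tested, 4 mice per group.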

Series [2] relates to Mus musculus. The experiment in a line: Anticonvulsant activity in mouse assessed as protection against maximal electric shock-induced seizures at 100 mg/kg, ip measured after 1 hr. The series is classed as functional, organism-based. In short, it runs like this:
(§2)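 Mice dosed ip with suspension in 0.5% methylcellulose; maximal electroshock applied at the listed time after dosing. Protection = abolition of hindlimb tonic extension component of seizure; reported as animals protected/animals tested.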

The subject of series [3] is Mus musculus. The experiment in a line: Neurotoxicity in mouse at 50 mg/kg, ip after 2 hrs by rotarod test. The series is classed as toxicity, organism-based. The conditions noted are these: in vivo. In short, it runs like this: (§3)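 Mice were dosed ip with compound suspended in 0.5% methylcellulose. Rotarod: a 1 in. knurled rod turning at 6 rpm. Neurotoxicity was scored as failure to stay on the rod for at least 1 min in each of three trials. Results are given as the number of animals affected out of the number tested.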
A general note: The rotarod test checks motor coordination on a turning rod.

For series [4], the system named is Mus musculus. The experiment in a line: Neurotoxicity in mouse at 100 mg/kg, ip after 0.5 hrs by rotarod test. The series is classed as toxicity, organism-based. The conditions noted are these: in vivo. The gist of the method:
as §3

Series [5] concerns Mus musculus. The experiment in a line: Neurotoxicity in mouse at 100 mg/kg, ip after […] by rotarod test. The series is classed as toxicity, organism-based. The following applies: in vivo.
Series [6] deals with Mus musculus. The experiment in a line: Neurotoxicity in mouse at 50 mg/kg, ip after 1 hr by rotarod test. The following applies: in vivo. The series is classed as toxicity, organism-based. The gist of the method:
as §3

The subject of series [7] is Mus musculus. The experiment in a line: Neurotoxicity in mouse at 50 mg/kg, ip after 0.5 hrs by rotarod test. The format is toxicity, organism-based. The following applies: in vivo. In short, it runs like this: as §3
The test system of series [8] is Mus musculus. The experiment in a line: Anticonvulsant activity in mouse assessed as protection against maximal electric shock-induced seizures at 100 mg/kg, ip measured after […]. The format is functional, organism-based.
The test system of series [9] is Mus musculus. The experiment in a line: Neurotoxicity in mouse at 100 mg/kg, ip after 4 hrs by rotarod test. The series is classed as toxicity, organism-based. The following applies: in vivo. The gist of the method: as §3
Series [10] relates to Mus musculus. The experiment in a line: Anticonvulsant activity in mouse assessed as protection against maximal electric shock-induced seizures at 100 mg/kg, ip measured after 0.5 hrs. The format is functional, organism-based. The gist of the method: as §2
The subject of series [11] is Mus musculus. The experiment in a line: Anticonvulsant activity in mouse assessed as protection against maximal electric shock-induced seizures at 100 mg/kg, ip measured after 4 hrs. The series is classed as functional, organism-based. In short, it runs like this:
as §2

For series [12], the system named is Mus musculus. The experiment in a line: Neurotoxicity in mouse at 50 mg/kg, ip after 4 hrs by rotarod test. The format is toxicity, organism-based. The conditions noted are these: in vivo. The gist of the method:
as §3

Series [13] relates to Mus musculus. The experiment in a line: Anticonvulsant activity in mouse assessed as protection against 6 Hz psychomotor seizure at 50 mg/kg, ip after 4 hrs. The series is classed as functional, organism-based. The gist of the method: as §1
Series [14] relates to Mus musculus. The experiment in a line: Anticonvulsant activity in mouse assessed as protection against 6 Hz psychomotor seizure at 50 mg/kg, ip after 2 hrs. The format is functional, organism-based. In short, it runs like this:
as §1

Series [15] has as its system Mus musculus. The experiment in a line: Neurotoxicity in mouse at 100 mg/kg, ip after 1 hr by rotarod test. The format is toxicity, organism-based. The following applies: in vivo. In short, it runs like this:
as §3

Series [16] concerns Mus musculus. The experiment in a line: Anticonvulsant activity in mouse assessed as protection against 6 Hz psychomotor seizure at 50 mg/kg, ip after 1 hr. The format is functional, organism-based. The gist of the method: as §1
Series [17] is described as follows: […] from rat cerebral cortex Sodium channel site 2. The format is tissue-based.
Series [18] relates to Vibrio harveyi. The experiment in a line: Antimutagenic activity against Vibrio harveyi BB7XM assessed as inhibition of NQNO-induced mutagenicity after 48 hrs. The series is classed as functional. The gist of the method:
(§4)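 V. harveyi cultures grown exponentially to A600 0.1 at 30 °C, exposed to test compound for 15 min, then to NQNO, and grown on to A600 0.3–0.4. 5 × 10⁶ cells plated on BOSS agar with neomycin (100, final). Neomycin-resistant colonies counted after 48 h at 30 °C. Result given as % inhibition of NQNO mutagenicity; three independent repeats.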

Series [19] has as its system Vibrio harveyi. The experiment in a line: Mutagenicity in Vibrio harveyi BB7XM assessed as number of colonies after 48 hrs (reference value: 14 no_unit). The series is classed as ADME, organism-based. The conditions noted are these: in vivo. The gist of the method:
(§5)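 Vibrio harveyi mutagenicity test: test compound was added to exponentially growing cultures (A600 = 0.1, 30 °C) and grown to OD600 0.3–0.4. Then 5 × 10^6 cells were plated on BOSS agar with neomycin (final 100 µg/mL) and incubated 48 h at 30 °C. Neomycin-resistant colonies were counted. Triplicate; controls were water, DMSO and NQNO 40 ng/mL.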

Series [20] relates to Vibrio harveyi. The experiment in a line: Mutagenicity in Vibrio harveyi BB7M assessed as number of colonies after 48 hrs (reference value: 13 to 14 no_unit). The following applies: in vivo. The format is ADME, organism-based. The gist of the method:
as §5

In series [21] the test system is Vibrio harveyi. The experiment in a line: Antimutagenic activity against Vibrio harveyi BB7M assessed as inhibition of NQNO-induced mutagenicity after 48 hrs. The series is classed as functional. The gist of the method: as §4
The subject of series [22] is Vibrio harveyi. The experiment in a line: Mutagenicity in Vibrio harveyi BB7X assessed as number of colonies after 48 hrs (reference value: 15 to 16 no_unit). The series is classed as ADME, organism-based. The following applies: in vivo. In short, it runs like this:
as §5

For series [23], the system named is Vibrio harveyi. The experiment in a line: Antimutagenic activity against Vibrio harveyi BB7 assessed as inhibition of NQNO-induced mutagenicity after 48 hrs. The format is functional. In short, it runs like this:
as §4

The subject of series [24] is Vibrio harveyi. The experiment in a line: Antimutagenic activity against Vibrio harveyi BB7X assessed as inhibition of NQNO-induced mutagenicity after 48 hrs. The format is functional. In short, it runs like this: as §4
Series [25] relates to Vibrio harveyi. The experiment in a line: Mutagenicity in Vibrio harveyi BB7 assessed as number of colonies after 48 hrs (reference value: 13 to 14 no_unit). The conditions noted are these: in vivo. The format is ADME, organism-based. The gist of the method: as §5
The nature of series [26]: […] from rat cerebral cortex GABA-gated chloride channel. The series is classed as tissue-based.
Series [27] is described as follows: Displacement of [3H]D888 from rat cerebral cortex L-type calcium channel verapamil binding site. The series is classed as tissue-based. A general note: Loss of bound radioactivity is the signal in a displacement assay; it reports binding, not function.

Active and inactive are the calls of the source. The rule behind the calls is not given here.

With `Cc1cccc(OCCN[C@@H]2CCCC[C@H]2O)c1C` (racemic), the result in the series on Mus musculus [1], with Mus musculus [11], with Mus musculus [13], with Mus musculus [14] and in the series on Mus musculus [16] was inactive. For the same compound, the result in the series on Mus musculus [2], with Mus musculus [8] and with Mus musculus [10] was Active. Besides, the Activity result is “Non-toxic” in the series with Mus musculus [3]; “Toxic” in the series with Mus musculus [4]; “Toxic” in the series on Mus musculus [5]; “Non-toxic” with Mus musculus [6]; “Non-toxic” in the series with Mus musculus [7]; “Non-toxic” in the series on Mus musculus [9]. The Activity entry in the series on Mus musculus [12] is given as “Non-toxic”; in the series with Mus musculus [15] it was “Toxic”.

On to `COc1ccc(C(=O)O[C@H]2CC[C@@]3(C)[C@@H]4CC[C@H]5[C@]6(O)C[C@H](O)[C@@]7(O)[C@@H](CN8C[C@@H](C)CC[C@H]8[C@@]7(C)O)[C@]6(O)C[C@@]53O[C@]24O)cc1OC` [VERATRIDINE], for which the half-maximal inhibitory concentration (IC50) (as a rule, the concentration at which inhibition is half-maximal) in [17] was 4000 nM.

For the compound `Cc1cc(C)c(OCCOCCN[C@@H]2CCCC[C@H]2O)c(C)c1` (racemic), the “inhibition (INH)” value was 0% in the series on Vibrio harveyi [18], 27% with Vibrio harveyi [21], 62% in the series with Vibrio harveyi [23] and 0% in the series on Vibrio harveyi [24]. For the same compound, the Activity entry with Mus musculus [3] is reported as “Non-toxic”; with Vibrio harveyi [19], 26; in the series with Vibrio harveyi [20], 10; with Mus musculus [6], “Non-toxic”; in the series with Mus musculus [7], “Non-toxic”; in the series with Vibrio harveyi [22], 15. Also, the Activity entry was “Non-toxic” with Mus musculus [12] and 20 in the series with Vibrio harveyi [25]. The result in the series on Mus musculus [13], in the series on Mus musculus [14] and in the series on Mus musculus [16] was inactive.

`C=C(C)[C@@H]1[C@H]2OC(=O)[C@@H]1[C@]1(O)C[C@H]3O[C@]34C(=O)O[C@H]2[C@]14C` [PICROTOXININ] showed an IC50 in [26] of 77 nM.

For the compound `COc1ccc(CCN(C)CCCC(C#N)(c2cc(OC)c(OC)c(OC)c2)C(C)C)cc1OC` (centres undefined) [GALLOPAMIL], in [27], the IC50 was 15 nM.

The values above are taken from ChEMBL document CHEMBL3774372, “Design, physico-chemical properties and biological evaluation of some new N-[(phenoxy)alkyl]- and N-{2-[2-(phenoxy)ethoxy]ethyl}aminoalkanols as anticonvulsant agents” (Bioorg Med Chem, 2016).
